Test results from ChEMBL document CHEMBL1148454, “[1-(3,5-difluoro-4-hydroxyphenyl)-1H-pyrrol-3-yl]phenylmethanone as a bioisostere of a carboxylic acid aldose reductase inhibitor” (J Med Chem, 2004).
pIC50: −log10 of the molar value.

Legend:
[1] = biological target: Aldo-keto reductase family 1 member B1 (Rattus norvegicus, UniProt P07943); experiment: In vitro inhibitory activity of compound against rat lens aldose reductase
[2] = biological target: Aldo-keto reductase family 1 member B1 (Rattus norvegicus) (UniProt P07943); experiment: In vitro percentage inhibition of rat lens aldose reductase at 10E-5 M concentration
Summary of the method: (§1)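 Rat lens (Fischer-344, both sexes) aldose reductase, assayed by spectrophotometric monitoring of NADPH oxidation. Compounds dissolved in 0.2 M NaHCO3. Inhibition at a single concentration, triplicate determinations.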

[3] = biological target: Aldo-keto reductase family 1 member B1 (Rattus norvegicus) (UniProt P07943); experiment: In vitro percentage inhibition of rat lens aldose reductase at 10E-6 M concentration; summary of the method: as §1
[4] = In vitro percentage inhibition of formation of DNPH-reactive carbonyl groups in BSA exposed to fructose at 1 mM concentration; assay type: functional
Summary of the method: (§2)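 Bovine serum albumin (fraction V, essentially fatty acid free) incubated with fructose for 28 days. Compounds given as potassium salts in water; trolox as reference.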

[5] = In vitro percentage inhibition of formation of DNPH-reactive carbonyl groups in BSA exposed to fructose at […] concentration; assay type: functional
[6] = In vitro percentage inhibition of formation of DNPH-reactive carbonyl groups in BSA exposed to fructose at 5 mM concentration; assay type: functional; summary of the method: as §2
[7] = In vitro percentage inhibition of glycation-induced fluorescence changes of BSA at 1 mM concentration; assay type: functional; summary of the method: as §2
[8] = In vitro percentage inhibition of glycation-induced fluorescence changes of BSA at […] concentration; assay type: functional
[9] = In vitro percentage inhibition of glycation-induced fluorescence changes of BSA at 5 mM concentration; assay type: functional; summary of the method: as §2
[10] = biological target: Aldo-keto reductase family 1 member B1 (Rattus norvegicus) (UniProt P07943); experiment: In vitro percentage inhibition of rat lens aldose reductase at 10E-7 M concentration; summary of the method: as §1

O=C(O)Cn1ccc(C(=O)c2ccccc2)c1
pIC50 [1]: 5.71
inhibition [2]: 78%
inhibition [3]: 37%
inhibition [4]: 28%
inhibition [5]: 51%
inhibition [6]: 67%
inhibition [7]: 48%
inhibition [8]: 67%
inhibition [9]: 81%

Cc1c(C)c2c(c(C)c1O)CCC(C)(C(=O)O)O2 (centres undefined)
inhibition [4]: 36%
inhibition [7]: 59%

O=C(c1ccccc1)c1ccn(-c2cc(F)c(O)c(F)c2)c1
pIC50 [1]: 6.40
inhibition [2]: 88%
inhibition [3]: 68%
inhibition [10]: 29%
inhibition [4]: 48%
inhibition [5]: 55%
inhibition [6]: 61%
inhibition [7]: 64%
inhibition [8]: 68%
inhibition [9]: 74%

Oc1c(F)cc(-n2cccc2)cc1F
pIC50 [1]: 4.63
inhibition [2]: 24%
inhibition [3]: 13%
